Values belong to the compound of their own block, whether it stands above or below them.
Legend:
[1] = molecular target: Voltage-gated inwardly rectifying potassium channel KCNH2 (Homo sapiens, UniProt Q12809); test: Inhibition of human ERG
Renin [2] = molecular target: T1, Renin (Homo sapiens, UniProt P00797); test: Inhibition of human recombinant renin using Q-FRET substrate after 3 hrs by fluorescence assay
T1 sequence (P00797 whole entry): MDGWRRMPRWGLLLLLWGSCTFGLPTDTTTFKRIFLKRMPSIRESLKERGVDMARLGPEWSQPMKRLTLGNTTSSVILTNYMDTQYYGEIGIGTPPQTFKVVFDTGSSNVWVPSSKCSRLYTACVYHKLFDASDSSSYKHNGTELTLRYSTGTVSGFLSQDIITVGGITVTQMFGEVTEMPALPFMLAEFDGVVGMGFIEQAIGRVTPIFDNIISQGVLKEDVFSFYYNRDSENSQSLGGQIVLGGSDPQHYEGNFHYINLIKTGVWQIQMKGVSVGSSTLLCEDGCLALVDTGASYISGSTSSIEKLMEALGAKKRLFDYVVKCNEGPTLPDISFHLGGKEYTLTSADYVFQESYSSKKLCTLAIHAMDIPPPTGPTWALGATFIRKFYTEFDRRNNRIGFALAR

Renin [3] = molecular target: T1, Renin; test: Inhibition of renin in human plasma using Q-FRET substrate pretreated for 10 mins before substrate addition measured after 1 hr
[4] = Oral bioavailability in Sprague-Dawley rat at 20 mg/kg; type: ADME, organism-based; settings: in vivo
[5] = Plasma concentration in cardiac electrophysiology rat model at 10 mg/kg, iv after 0.5 hrs; type: ADME, organism-based; parameters: dose 10 mg/kg, route intravenous
Procedure, shortened: (§1)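 Rat electrophysiology model dosed at 10 mpk over 0.5 h. PR and QRS prolongation expressed as percentage change from baseline; plasma concentration (µM) recorded.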

Rattus norvegicus [6] = test: Cardiotoxicity in cardiac electrophysiology rat model assessed as prolongation of QRS intervals at 10 mg/kg, iv after 0.5 hrs relative to baseline; type: toxicity, organism-based, Heart; parameters: dose 10 mg/kg, route intravenous; settings: in vivo; procedure, shortened: as §1
CYP3A4 [7] = molecular target: T2, CYP3A4 (Homo sapiens, UniProt P08684); test: Time dependent inhibition of CYP3A4 assessed as conversion of testosterone to 6-beta-hydroxytestosterone at 10 uM relative to control; type: ADME; settings: probe testosterone
T2 sequence (P08684 whole entry): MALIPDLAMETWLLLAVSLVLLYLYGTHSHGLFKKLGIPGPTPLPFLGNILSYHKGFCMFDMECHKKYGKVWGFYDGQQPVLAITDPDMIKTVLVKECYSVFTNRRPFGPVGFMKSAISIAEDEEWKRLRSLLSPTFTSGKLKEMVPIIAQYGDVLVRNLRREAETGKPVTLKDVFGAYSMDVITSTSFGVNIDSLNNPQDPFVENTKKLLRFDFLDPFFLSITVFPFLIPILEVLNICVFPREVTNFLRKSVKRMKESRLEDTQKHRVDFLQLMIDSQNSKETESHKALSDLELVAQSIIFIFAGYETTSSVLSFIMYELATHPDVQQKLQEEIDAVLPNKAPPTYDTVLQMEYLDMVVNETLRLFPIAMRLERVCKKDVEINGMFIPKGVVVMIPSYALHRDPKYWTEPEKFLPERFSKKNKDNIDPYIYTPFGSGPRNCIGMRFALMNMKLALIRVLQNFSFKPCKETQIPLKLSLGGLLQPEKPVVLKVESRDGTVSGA
Procedure, shortened: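 Rate of CYP3A4 conversion of testosterone (250 μM) to 6-β-hydroxytestosterone measured before and after a 30 min incubation with compound at 10 μM (in DMSO). Difference expressed as % loss.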

CYP3A4 [8] = molecular target: T2, CYP3A4; test: Reversible inhibition of CYP3A4 assessed as conversion of testosterone to 6-beta-hydroxytestosterone at 10 uM relative to control; type: ADME; settings: probe testosterone
Canis familiaris [9] = test: Cardiotoxicity in anesthetized, vagotomized and ventilated Mongrel dog assessed as prolongation of QRS intervals at 10 mg/kg, iv after 1.5 hrs relative to baseline; type: toxicity, organism-based, Canis lupus familiaris; parameters: dose 10 mg/kg, route intravenous; settings: in vivo
Procedure, shortened: (§2)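 Anesthetized, vagotomized, ventilated mongrel dogs received an iv infusion of 10 mpk over 1.5 h. QTc, PR and QRS intervals were recorded as percentage change from baseline, and plasma concentration (µM) was measured.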

Rattus norvegicus [10] = test: Cardiotoxicity in cardiac electrophysiology rat model assessed as prolongation of PR intervals at 10 mg/kg, iv after 0.5 hrs relative to baseline; type: toxicity, organism-based, Heart; parameters: dose 10 mg/kg, route intravenous; settings: in vivo; procedure, shortened: as §1
Canis familiaris [11] = test: Cardiotoxicity in anesthetized, vagotomized and ventilated Mongrel dog assessed as prolongation of QTc intervals at 10 mg/kg, iv after 1.5 hrs relative to baseline; type: toxicity, organism-based, Canis lupus familiaris; parameters: dose 10 mg/kg, route intravenous; settings: in vivo; procedure, shortened: as §2
[12] = Plasma concentration in anesthetized, vagotomized and ventilated Mongrel dog at 10 mg/kg, iv after 1.5 hrs; type: ADME, organism-based, Canis lupus familiaris; parameters: dose 10 mg/kg, route intravenous; procedure, shortened: as §2
Canis familiaris [13] = test: Cardiotoxicity in anesthetized, vagotomized and ventilated Mongrel dog assessed as prolongation of PR intervals at 10 mg/kg, iv after 1.5 hrs relative to baseline; type: toxicity, organism-based, Canis lupus familiaris; parameters: dose 10 mg/kg, route intravenous; settings: in vivo; procedure, shortened: as §2
[14] = Half life in cynomolgus monkey at 3 mg/kg, po and 1 mg/kg, iv; type: ADME, organism-based, Macaca fascicularis; settings: in vivo
Cytochrome P450 3A4 [15] = molecular target: T3, Cytochrome P450 3A4 (Homo sapiens, UniProt P08684); test: Reversible inhibition of CYP3A4 assessed as conversion of testosterone to 6-beta-hydroxytestosterone; type: ADME
T3 sequence (P08684 whole entry): as above

Liver microsomes [16] = test: Covalent binding in human liver microsomes assessed per mg of protein at 10 uM after 60 mins in absence of NADPH; type: ADME, Microsome; settings: 1 h
Procedure, shortened: (§3)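 Test compound at 10 μM was incubated for 60 min (n = 3) with human liver microsomes at 1 mg protein/mL, with or without 1 mM NADPH. Covalent binding reported as pmole eq/mg at 1 h.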

[17] = AUC in Beagle dog at 3 mg/kg, po; type: ADME, organism-based, Canis lupus familiaris; parameters: dose 3 mg/kg, route oral; settings: plasma
[18] = Half life in Beagle dog at 3 mg/kg, po and 1 mg/kg, iv; type: ADME, organism-based, Canis lupus familiaris; settings: in vivo
[19] = Oral bioavailability in cynomolgus monkey at 3 mg/kg; type: ADME, organism-based, Macaca fascicularis; settings: in vivo
[20] = AUC in Sprague-Dawley rat at 20 mg/kg, po; type: ADME, organism-based; parameters: dose 20 mg/kg, route oral; settings: plasma
Rattus norvegicus [21] = test: Antihypertensive activity in double transgenic rat model assessed as duration in reduction of blood pressure at 10 mg/kg, po; type: functional
[22] = Volume of distribution at steady state in Sprague-Dawley rat at 20 mg/kg, po and 5 mg/kg, iv; settings: in vivo, read-out: Vdss
Liver microsomes [23] = test: Covalent binding in human liver microsomes assessed per mg of protein at 10 uM after 60 mins in presence of NADPH; type: ADME, Microsome; settings: 1 h; procedure, shortened: as §3
Cytochrome P450 3A4 [24] = molecular target: T3, Cytochrome P450 3A4; test: Time dependent inhibition of CYP3A4 assessed as conversion of testosterone to 6-beta-hydroxytestosterone preincubated for 30 mins; type: ADME
Procedure, shortened: (§4)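 Time-dependent CYP3A4 inhibition (testosterone to 6-β-hydroxytestosterone).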

Rattus norvegicus [25] = test: Antihypertensive activity in double transgenic rat model assessed as reduction of blood pressure at 10 mg/kg, po; type: functional
[26] = Clearance in cynomolgus monkey at 3 mg/kg, po and 1 mg/kg, iv; type: ADME, organism-based, Macaca fascicularis; settings: in vivo
[27] = Clearance in Sprague-Dawley rat at 20 mg/kg, po and 5 mg/kg, iv; settings: in vivo
[28] = Volume of distribution at steady state in cynomolgus monkey at 3 mg/kg, po and 1 mg/kg, iv; type: ADME, organism-based, Macaca fascicularis; settings: in vivo, read-out: Vdss
[29] = Clearance in Beagle dog at 3 mg/kg, po and 1 mg/kg, iv; type: ADME, organism-based, Canis lupus familiaris; settings: in vivo
[30] = Half life in Sprague-Dawley rat at 20 mg/kg, po and 5 mg/kg, iv; settings: in vivo
[31] = Oral bioavailability in Beagle dog at 3 mg/kg; type: ADME, organism-based, Canis lupus familiaris; settings: in vivo
[32] = Volume of distribution at steady state in Beagle dog at 3 mg/kg, po and 1 mg/kg, iv; type: ADME, organism-based, Canis lupus familiaris; settings: in vivo, read-out: Vdss
Cytochrome P450 3A4 [33] = molecular target: T3, Cytochrome P450 3A4; test: Time dependent inhibition of CYP3A4 assessed as conversion of testosterone to 6-beta-hydroxytestosterone; type: ADME; procedure, shortened: as §4
[34] = AUC in cynomolgus monkey at 3 mg/kg, po; type: ADME, organism-based, Macaca fascicularis; parameters: dose 3 mg/kg, route oral; settings: plasma
[35] = molecular target: Voltage-dependent L-type calcium channel subunit alpha-1C (Homo sapiens, UniProt Q13936); test: Inhibition of human Cav1.2
Sequence of Voltage-dependent L-type calcium channel subunit alpha-1C (Q13936 whole entry): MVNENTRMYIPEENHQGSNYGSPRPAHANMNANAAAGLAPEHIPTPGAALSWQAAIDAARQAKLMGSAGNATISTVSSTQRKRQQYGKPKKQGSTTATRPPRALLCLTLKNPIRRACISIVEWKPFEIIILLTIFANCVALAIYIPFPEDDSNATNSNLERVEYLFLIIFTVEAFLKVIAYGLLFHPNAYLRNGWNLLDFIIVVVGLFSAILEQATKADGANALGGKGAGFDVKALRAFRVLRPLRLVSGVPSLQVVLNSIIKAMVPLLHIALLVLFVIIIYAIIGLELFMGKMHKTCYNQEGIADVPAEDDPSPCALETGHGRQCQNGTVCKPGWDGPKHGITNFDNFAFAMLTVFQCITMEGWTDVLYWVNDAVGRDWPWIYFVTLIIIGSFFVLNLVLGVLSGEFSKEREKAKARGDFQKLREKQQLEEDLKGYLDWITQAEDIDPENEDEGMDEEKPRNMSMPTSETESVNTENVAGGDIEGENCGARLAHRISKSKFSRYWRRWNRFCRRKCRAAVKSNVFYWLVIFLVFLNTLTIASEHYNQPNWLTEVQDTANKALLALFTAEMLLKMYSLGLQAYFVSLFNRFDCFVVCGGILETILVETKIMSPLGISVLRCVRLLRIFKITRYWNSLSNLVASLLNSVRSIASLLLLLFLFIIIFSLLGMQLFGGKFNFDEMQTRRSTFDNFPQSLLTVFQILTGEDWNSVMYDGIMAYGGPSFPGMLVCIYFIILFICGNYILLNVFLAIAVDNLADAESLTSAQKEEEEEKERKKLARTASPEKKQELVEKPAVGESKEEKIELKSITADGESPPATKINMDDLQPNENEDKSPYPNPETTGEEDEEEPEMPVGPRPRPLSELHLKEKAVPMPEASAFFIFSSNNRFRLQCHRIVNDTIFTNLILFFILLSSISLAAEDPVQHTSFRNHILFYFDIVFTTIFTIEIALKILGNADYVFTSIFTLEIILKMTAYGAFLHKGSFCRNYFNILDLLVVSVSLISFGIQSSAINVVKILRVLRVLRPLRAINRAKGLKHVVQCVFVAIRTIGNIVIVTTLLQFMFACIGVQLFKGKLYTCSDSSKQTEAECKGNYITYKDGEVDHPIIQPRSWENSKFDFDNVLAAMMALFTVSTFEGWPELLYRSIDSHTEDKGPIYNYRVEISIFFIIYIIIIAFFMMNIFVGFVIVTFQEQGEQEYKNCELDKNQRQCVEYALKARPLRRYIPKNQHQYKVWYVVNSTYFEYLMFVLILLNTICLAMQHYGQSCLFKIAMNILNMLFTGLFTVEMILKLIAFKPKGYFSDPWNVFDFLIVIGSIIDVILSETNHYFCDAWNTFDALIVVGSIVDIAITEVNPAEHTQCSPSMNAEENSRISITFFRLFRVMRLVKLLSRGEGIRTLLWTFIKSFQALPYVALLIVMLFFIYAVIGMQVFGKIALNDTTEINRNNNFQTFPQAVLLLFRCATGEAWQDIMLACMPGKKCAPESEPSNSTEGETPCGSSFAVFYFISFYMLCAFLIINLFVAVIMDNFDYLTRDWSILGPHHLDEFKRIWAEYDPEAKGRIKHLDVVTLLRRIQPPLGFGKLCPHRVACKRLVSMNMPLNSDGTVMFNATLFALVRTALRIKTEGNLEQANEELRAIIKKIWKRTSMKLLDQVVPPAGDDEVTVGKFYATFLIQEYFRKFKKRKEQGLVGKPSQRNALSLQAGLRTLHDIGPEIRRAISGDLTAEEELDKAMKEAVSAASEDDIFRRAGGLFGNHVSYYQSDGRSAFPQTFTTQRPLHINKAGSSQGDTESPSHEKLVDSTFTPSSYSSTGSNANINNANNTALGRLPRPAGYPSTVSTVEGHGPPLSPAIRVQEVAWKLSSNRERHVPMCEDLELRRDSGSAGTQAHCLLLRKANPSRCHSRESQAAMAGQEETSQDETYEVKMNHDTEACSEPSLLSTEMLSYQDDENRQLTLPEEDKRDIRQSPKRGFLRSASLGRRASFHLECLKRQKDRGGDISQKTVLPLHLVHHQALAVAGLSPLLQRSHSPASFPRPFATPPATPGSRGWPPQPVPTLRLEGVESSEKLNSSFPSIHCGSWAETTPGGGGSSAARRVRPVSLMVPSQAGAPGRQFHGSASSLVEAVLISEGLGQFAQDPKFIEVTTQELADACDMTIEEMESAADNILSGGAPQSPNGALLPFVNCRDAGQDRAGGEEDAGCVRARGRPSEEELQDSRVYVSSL

[36] = molecular target: Sodium channel protein type 5 subunit alpha (Homo sapiens, UniProt Q14524); test: Inhibition of human Nav1.5
[37] = Oral bioavailability in Sprague-Dawley rat at 30 mg/kg; type: ADME, organism-based; settings: in vivo
[38] = Oral bioavailability in Sprague-Dawley rat at 3 mg/kg; type: ADME, organism-based; settings: in vivo
[39] = Solubility of the compound in water; type: physicochemical; settings: buffer

Sequence of Voltage-gated inwardly rectifying potassium channel KCNH2 (Q12809 whole entry): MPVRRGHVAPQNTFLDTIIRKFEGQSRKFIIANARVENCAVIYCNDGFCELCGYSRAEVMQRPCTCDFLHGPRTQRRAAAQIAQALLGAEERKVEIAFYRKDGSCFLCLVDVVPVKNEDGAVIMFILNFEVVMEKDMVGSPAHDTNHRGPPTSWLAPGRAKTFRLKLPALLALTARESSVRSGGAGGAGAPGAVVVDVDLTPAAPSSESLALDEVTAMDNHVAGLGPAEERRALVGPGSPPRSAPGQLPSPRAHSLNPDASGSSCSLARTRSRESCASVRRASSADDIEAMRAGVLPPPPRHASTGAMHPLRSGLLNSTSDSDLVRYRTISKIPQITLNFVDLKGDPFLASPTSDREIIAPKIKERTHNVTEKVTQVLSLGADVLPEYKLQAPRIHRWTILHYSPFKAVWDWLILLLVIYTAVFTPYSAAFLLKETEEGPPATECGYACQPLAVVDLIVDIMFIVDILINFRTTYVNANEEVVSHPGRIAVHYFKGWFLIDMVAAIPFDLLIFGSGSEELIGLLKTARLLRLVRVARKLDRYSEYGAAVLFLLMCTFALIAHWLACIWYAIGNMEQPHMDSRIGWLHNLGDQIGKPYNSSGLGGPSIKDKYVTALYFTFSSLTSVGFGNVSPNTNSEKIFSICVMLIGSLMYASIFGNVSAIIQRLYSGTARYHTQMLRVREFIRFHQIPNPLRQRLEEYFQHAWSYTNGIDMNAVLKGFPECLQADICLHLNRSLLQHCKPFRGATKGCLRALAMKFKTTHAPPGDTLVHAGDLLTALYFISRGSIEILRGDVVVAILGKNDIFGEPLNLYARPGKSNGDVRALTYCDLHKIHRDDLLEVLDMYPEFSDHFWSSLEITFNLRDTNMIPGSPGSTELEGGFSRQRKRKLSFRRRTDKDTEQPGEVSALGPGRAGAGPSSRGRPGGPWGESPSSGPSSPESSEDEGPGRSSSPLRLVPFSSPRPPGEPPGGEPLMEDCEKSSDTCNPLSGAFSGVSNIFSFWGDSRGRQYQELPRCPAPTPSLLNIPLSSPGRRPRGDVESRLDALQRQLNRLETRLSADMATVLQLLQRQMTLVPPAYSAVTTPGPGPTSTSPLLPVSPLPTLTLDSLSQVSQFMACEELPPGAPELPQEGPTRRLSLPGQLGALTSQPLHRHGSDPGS

- IC50 (Renin [2]): 0.88 nM
- IC50 (Renin [3]): 2 nM
- bioavailability [38]: 0%
- inhibition at 10 µM (CYP3A4 [7]): 44%
- activity % at 10 µM (CYP3A4 [8]): 61%
Structure (SMILES): Cn1ccc([C@H]2CCNC[C@@H]2C(=O)N(Cc2cn(Cc3cccnc3)c3cccc(F)c23)C2CC2)cc1=O
- Ki [1]: 12000 nM

- IC50 (Renin [2]): 0.24 nM
- IC50 (Renin [3]): 0.53 nM
- bioavailability [38]: 0%
- inhibition at 10 µM (CYP3A4 [7]): 29%
- activity % at 10 µM (CYP3A4 [8]): 44%
Structure (SMILES): Cn1ccc([C@H]2CCNC[C@@H]2C(=O)N(Cc2cn(Cc3ccncc3)c3cccc(F)c23)C2CC2)cc1=O
- Ki [1]: 15000 nM

The remaining lines, values behind:

Structure (SMILES): COCCCc1cc(Cl)c(Cl)c(CN(C(=O)[C@H]2CNCC[C@@H]2c2ccn(C)c(=O)c2)C2CC2)c1
- Ki [1]: 4800 nM
- IC50 (Renin [2]): 0.3 nM
- IC50 (Renin [3]): 1.3 nM
- bioavailability [4]: 24%
- concentration at 0.5 h [5]: 7.4 µM
- Activity (Rattus norvegicus [6]): 54%
- inhibition at 10 µM (CYP3A4 [7]): 16%
- activity % at 10 µM (CYP3A4 [8]): 53%
- Activity (Canis familiaris [9]): 33%
- Activity (Rattus norvegicus [10]): 35%
- Activity (Canis familiaris [11]): 10%
- concentration at 1.5 h [12]: 15 µM
- Activity (Canis familiaris [13]): 50%

Structure (SMILES): COCCCc1cc(CN(C(=O)[C@H]2CNCC[C@@H]2c2ccn(C)c(=O)c2)C2CC2)cc(Br)c1C
- half-life [14]: 7.8 h
- IC50 (Cytochrome P450 3A4 [15]): 6500 nM
- Ki [1]: 18000 nM
- IC50 (Renin [2]): 1 nM
- Activity (Liver microsomes [16]): 8.3 pmolequiv
- AUC [17]: 2.1 µM·h
- half-life [18]: 13.7 h
- bioavailability [19]: 14%
- AUC [20]: 4.2 µM·h
- Time (Rattus norvegicus [21]): 24 h
- Vd [22]: 17 L/kg
- Activity (Liver microsomes [23]): 34.5 pmolequiv
- IC50 (Cytochrome P450 3A4 [24]): 16000 nM
- IC50 (Renin [3]): 2.4 nM
- bioavailability [4]: 30%
- concentration at 0.5 h [5]: 7.9 µM
- Activity (Rattus norvegicus [6]): 14%
- Activity (Rattus norvegicus [25]): 35 mmHg
- clearance [26]: 14 mL/min/kg
- clearance [27]: 67 mL/min/kg
- inhibition at 10 µM (CYP3A4 [7]): 0%
- Vd [28]: 4.8 L/kg
- clearance [29]: 16 mL/min/kg
- activity % at 10 µM (CYP3A4 [8]): 22%
- half-life [30]: 5.2 h
- Activity (Canis familiaris [9]): 4%
- bioavailability [31]: 36%
- Activity (Rattus norvegicus [10]): 16%
- Activity (Canis familiaris [11]): 0%
- Vd [32]: 4.5 L/kg
- concentration at 1.5 h [12]: 9.3 µM
- IC50 (Cytochrome P450 3A4 [33]): 20000 nM
- Activity (Canis familiaris [13]): 5%
- AUC [34]: 0.9 µM·h

Structure (SMILES): COCCCn1cc(CN(C(=O)[C@H]2CNCC[C@@H]2c2ccn(C)c(=O)c2)C2CC2)c2ccccc21
- IC50 (Renin [2]): 2.3 nM
- IC50 (Renin [3]): 5.2 nM
- IC50 [35]: > 30000 nM
- IC50 [36]: > 30000 nM
- concentration at 0.5 h [5]: 12.7 µM
- Activity (Rattus norvegicus [6]): 30%
- inhibition at 10 µM (CYP3A4 [7]): 45%
- Activity (Canis familiaris [9]): 12%
- Activity (Rattus norvegicus [10]): 23%
- Activity (Canis familiaris [11]): 6%
- concentration at 1.5 h [12]: 25 µM
- Activity (Canis familiaris [13]): 14%
- bioavailability [37]: 8%

Structure (SMILES): Cn1ccc([C@H]2CCNC[C@@H]2C(=O)N(Cc2c[nH]c3cccc(F)c23)C2CC2)cc1=O
- Ki [1]: > 29000 nM
- IC50 (Renin [2]): 12 nM
- IC50 (Renin [3]): 8.4 nM
- bioavailability [38]: 0%
- inhibition at 10 µM (CYP3A4 [7]): 0%
- activity % at 10 µM (CYP3A4 [8]): 74%

Structure (SMILES): COCCCc1cc(CN(C(=O)[C@H]2CNCC[C@@H]2c2ccn(C)c(=O)c2)C2CC2)cc(Br)c1C.Cl
- solubility [39]: soluble

Reference: ChEMBL document CHEMBL1795332, “Renin inhibitors for the treatment of hypertension: design and optimization of a novel series of pyridone-substituted piperidines” (Bioorg Med Chem Lett, 2011)
